Assay [1] addresses Epidermal growth factor receptor (Homo sapiens, UniProt P00533). The experiment in a line: Inhibition of EGFR (unknown origin).
Another assay deals with T1, TGF-beta receptor type-1 (Homo sapiens, UniProt P36897).
T1 sequence (P36897 whole entry): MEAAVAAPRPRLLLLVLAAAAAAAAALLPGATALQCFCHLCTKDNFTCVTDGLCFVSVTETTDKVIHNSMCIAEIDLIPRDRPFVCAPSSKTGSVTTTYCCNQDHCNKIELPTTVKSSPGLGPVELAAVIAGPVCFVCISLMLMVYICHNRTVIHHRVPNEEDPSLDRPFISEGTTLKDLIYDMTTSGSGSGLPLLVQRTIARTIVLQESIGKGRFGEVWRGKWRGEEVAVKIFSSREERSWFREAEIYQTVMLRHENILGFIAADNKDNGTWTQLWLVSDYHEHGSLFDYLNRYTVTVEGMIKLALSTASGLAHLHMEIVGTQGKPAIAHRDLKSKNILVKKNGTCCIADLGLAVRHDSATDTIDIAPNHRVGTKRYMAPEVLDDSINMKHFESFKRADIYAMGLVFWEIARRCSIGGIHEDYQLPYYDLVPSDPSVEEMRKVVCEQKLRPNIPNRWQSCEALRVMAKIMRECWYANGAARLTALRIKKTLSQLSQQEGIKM
As to the kind of experiment: Inhibition of ALK5 (unknown origin).

In assay [2] the target is T2, Receptor-interacting serine/threonine-protein kinase 2 (Homo sapiens, UniProt O43353). The experiment in a line: Inhibition of RIP2 (unknown origin).
T2 sequence (O43353 whole entry): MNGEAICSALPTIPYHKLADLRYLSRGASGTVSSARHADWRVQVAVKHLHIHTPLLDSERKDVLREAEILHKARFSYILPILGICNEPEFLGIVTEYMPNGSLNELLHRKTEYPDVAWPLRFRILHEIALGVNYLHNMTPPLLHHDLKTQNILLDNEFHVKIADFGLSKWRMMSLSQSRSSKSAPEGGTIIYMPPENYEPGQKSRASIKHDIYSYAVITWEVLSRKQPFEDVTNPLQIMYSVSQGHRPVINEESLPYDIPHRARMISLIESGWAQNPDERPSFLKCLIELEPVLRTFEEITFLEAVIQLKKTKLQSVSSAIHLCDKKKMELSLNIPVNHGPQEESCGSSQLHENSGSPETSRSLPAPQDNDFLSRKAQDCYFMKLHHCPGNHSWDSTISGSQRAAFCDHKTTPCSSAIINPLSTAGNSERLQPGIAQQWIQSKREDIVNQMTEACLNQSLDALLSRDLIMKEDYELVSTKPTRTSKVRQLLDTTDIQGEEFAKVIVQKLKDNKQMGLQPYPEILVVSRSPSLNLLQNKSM
Assay [3] has as its target Vascular endothelial growth factor receptor 2 (Homo sapiens, UniProt P35968). As to the kind of experiment: Inhibition of VEGFR2 (unknown origin).
Assay [4] addresses T2, Receptor-interacting serine/threonine-protein kinase 2. The experiment in a line: Relative binding affinity to RIP2 (unknown origin) by affinity selection mass spectrometry analysis. An outline of the steps: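 Test material was freed from the DNA headpiece by cleaving the tetrahydropyranyl linker with 0.1% formic acid at 60 °C for 1 h. The released compound was then tested by affinity selection mass spectrometry, and binding was expressed as relative binding affinity (%RBA).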

Assay [5] has the same target. As to the kind of experiment: Inhibition of RIP2 (unknown origin) by biochemical assay.
The target is the same in assay [6]. As to the kind of experiment: Inhibition of RIP2 (unknown origin) by fluorescence polarization based binding assay. In general terms: Polarisation of emitted light reports the rotation of a fluorescent probe.

Sequence of Epidermal growth factor receptor (P00533 whole entry): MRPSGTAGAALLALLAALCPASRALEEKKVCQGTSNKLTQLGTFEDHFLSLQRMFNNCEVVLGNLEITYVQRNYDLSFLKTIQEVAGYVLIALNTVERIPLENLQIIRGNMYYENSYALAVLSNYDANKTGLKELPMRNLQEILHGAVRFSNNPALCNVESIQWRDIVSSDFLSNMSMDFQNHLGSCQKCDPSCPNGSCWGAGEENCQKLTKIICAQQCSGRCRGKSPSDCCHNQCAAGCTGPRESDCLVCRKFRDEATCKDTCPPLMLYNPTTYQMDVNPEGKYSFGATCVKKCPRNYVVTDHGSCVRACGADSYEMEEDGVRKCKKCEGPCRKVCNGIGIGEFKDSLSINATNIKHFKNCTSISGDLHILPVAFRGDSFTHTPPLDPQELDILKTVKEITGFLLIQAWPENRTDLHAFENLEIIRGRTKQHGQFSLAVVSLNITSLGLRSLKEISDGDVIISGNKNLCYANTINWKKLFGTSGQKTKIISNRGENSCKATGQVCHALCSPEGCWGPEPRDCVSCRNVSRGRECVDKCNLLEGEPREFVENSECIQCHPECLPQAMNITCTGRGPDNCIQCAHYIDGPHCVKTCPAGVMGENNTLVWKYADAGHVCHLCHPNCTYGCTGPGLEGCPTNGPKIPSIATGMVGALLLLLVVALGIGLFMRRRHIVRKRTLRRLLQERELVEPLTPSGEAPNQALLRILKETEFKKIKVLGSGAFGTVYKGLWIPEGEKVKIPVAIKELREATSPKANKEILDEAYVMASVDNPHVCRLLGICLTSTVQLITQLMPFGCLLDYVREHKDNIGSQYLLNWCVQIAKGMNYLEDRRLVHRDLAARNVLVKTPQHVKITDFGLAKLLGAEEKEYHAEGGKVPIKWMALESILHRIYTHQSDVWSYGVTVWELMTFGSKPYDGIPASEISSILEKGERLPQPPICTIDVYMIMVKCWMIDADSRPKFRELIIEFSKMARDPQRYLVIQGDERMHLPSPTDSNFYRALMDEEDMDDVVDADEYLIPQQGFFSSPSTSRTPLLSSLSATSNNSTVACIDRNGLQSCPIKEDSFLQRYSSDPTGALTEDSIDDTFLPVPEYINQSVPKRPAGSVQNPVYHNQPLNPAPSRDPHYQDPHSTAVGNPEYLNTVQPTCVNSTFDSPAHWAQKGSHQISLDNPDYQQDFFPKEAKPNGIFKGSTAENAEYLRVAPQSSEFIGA
Sequence of Vascular endothelial growth factor receptor 2 (P35968 whole entry): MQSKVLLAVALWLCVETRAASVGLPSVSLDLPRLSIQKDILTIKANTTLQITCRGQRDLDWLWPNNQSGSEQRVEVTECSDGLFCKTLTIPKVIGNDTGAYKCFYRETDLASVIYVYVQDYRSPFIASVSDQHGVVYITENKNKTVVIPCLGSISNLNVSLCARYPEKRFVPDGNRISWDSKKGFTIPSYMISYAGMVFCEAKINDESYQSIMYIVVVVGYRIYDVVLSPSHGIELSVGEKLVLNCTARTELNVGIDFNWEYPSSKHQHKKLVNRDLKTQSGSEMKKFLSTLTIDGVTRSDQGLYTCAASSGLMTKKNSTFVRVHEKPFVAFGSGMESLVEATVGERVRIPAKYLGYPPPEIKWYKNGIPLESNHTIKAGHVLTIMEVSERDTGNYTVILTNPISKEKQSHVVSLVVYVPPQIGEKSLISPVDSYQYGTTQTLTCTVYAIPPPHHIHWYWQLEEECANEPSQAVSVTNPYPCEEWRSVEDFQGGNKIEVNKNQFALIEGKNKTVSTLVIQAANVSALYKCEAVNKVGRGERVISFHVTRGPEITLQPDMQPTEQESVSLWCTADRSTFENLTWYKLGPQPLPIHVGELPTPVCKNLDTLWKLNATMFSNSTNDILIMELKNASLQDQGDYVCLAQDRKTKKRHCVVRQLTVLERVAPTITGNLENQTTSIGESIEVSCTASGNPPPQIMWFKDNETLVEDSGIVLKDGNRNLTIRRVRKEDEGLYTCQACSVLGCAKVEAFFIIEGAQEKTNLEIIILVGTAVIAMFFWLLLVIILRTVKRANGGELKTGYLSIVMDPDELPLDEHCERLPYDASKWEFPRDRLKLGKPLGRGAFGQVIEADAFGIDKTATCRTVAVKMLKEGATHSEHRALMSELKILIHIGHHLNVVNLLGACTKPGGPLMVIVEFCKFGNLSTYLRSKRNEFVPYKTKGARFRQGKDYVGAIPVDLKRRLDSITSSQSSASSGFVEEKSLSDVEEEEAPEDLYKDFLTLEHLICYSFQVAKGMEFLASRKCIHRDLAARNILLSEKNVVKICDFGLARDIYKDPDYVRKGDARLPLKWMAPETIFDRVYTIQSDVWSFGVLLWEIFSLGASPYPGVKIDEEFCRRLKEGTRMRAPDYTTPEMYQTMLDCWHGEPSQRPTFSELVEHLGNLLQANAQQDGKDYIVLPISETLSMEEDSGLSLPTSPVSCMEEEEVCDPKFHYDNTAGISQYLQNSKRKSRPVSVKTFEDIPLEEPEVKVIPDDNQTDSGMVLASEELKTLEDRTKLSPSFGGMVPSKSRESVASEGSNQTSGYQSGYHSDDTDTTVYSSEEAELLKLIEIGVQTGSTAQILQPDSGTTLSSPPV

As a reminder, the IC50 is the concentration that inhibits the measured activity by half. In the case of `Oc1cc(Nc2ccnc3cc(-c4ccccc4)ccc23)ccc1Cl`, the IC50 in assay [1] was 100 nM; against TGF-beta receptor type-1, 79 nM; in assay [2], 6 nM; in assay [3], below 1 nM. Regarding `COCCn1c(-c2cnc(-c3ccc(Cl)cc3)[nH]2)nc2cc(C(=O)NCCO)ccc21`, the RBA in assay [4] is 30%.

In assay [5], `COCCNC(=O)c1cc(CNc2ccc(Cl)c(O)c2)cc(-c2ccc3c(Nc4ccc(Cl)c(O)c4)ccnc3c2)c1` had an IC50 of 6 nM. Turning to `COCCNC(=O)c1cc(CNc2ccc(Cl)c(O)c2)cc(-c2ccc3c(Cl)ccnc3c2)c1`, the IC50 in assay [6] was above 50000 nM.

Take `c1ccc(-c2ccc3c(Nc4ccc5scnc5c4)ccnc3c2)cc1`: the IC50 in assay [1] is 2500 nM; against TGF-beta receptor type-1, 2500 nM; in assay [2], 16 nM; in assay [3], 16 nM. In assay [4], `NC(=O)c1cc(CNc2ccc3scnc3c2)cc(-c2ccc3c(Nc4ccc5scnc5c4)ccnc3c2)c1` had an RBA of 58%. On the same count and under the same terms, with `NC(=O)c1cc(C=O)cc(-c2ccc3c(Nc4ccc5scnc5c4)ccnc3c2)c1` the figure was 70%.

Values taken from ChEMBL document CHEMBL4828713, “DNA-Encoded Library Hit Confirmation: Bridging the Gap Between On-DNA and Off-DNA Chemistry” (ACS Med Chem Lett, 2021).
